Data set [1] can be described thus: folding enthalpy; higher = less favourable; fluorescence melt of hairpins on a sequencing array, two-state fit. The following applies: sodium 0.088 M. The method, boiled down: (§1)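 Cy3 fluorescence of library hairpins on a sequenced MiSeq flow cell, with annealed Cy3 and quencher oligos, was imaged in 50 mM Na-HEPES pH 8.0, 25 mM NaCl in 2.5 °C steps up to 60 °C. Signals were normalised to pre-quench Cy3 and to control variants. Melting temperature and folding enthalpy came from bootstrapped two-state fits, inverse-variance combined over four replicates. Fitted temperatures were raised by 9.35 °C to match UV melts.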

A short description of data set [2]: melting temperature; fluorescence melt of hairpins on a sequencing array, two-state fit, raised by 9.35 °C to match UV melts. The following applies: sodium 0.088 M. The method in brief:
as §1

Take GATCTGGGTGCAGATC ((((((....)))))): the folding enthalpy in data set [1] was -47.2 kcal/mol. In data set [2], the Tm worked out at 52.5 °C.

As to GCCCACGAAAGTGATGGC ((((((....)))..))), in data set [1], the folding enthalpy was -29.4 kcal/mol. Also, the Tm in data set [2] turned out to be 50.6 °C.

Consider GAATCCGAAAGGAGGTTC ((((((....)))..))), for which, in data set [1], the folding enthalpy was -10.9 kcal/mol. Moreover, in data set [2], the Tm was found to be 26.2 °C.

For the sequence GCTAGGCGAAAGCCAGGC ((..(((....)))..)), in data set [1], the folding enthalpy is -16.8 kcal/mol. Also, the Tm in data set [2] was found to be 54.9 °C.

As for GTGGTTGAAAAACCAC ((((((....)))))), the folding enthalpy in data set [1] is -37.8 kcal/mol. The Tm in data set [2] turned out to be 59.7 °C.

As for GCAGCGCGAAAGCGGAGC ((..(((....)))..)), in data set [1], the folding enthalpy is -17.7 kcal/mol. Moreover, the Tm in data set [2] is 56 °C.

With GATCGACAGCTCGATC ((((((....)))))), in data set [1], the folding enthalpy was -41.2 kcal/mol. Besides, the Tm in data set [2] turned out to be 49.4 °C.

On to GATCGCGCCTGCGATC ((((((....)))))), for which the folding enthalpy in data set [1] is -26.7 kcal/mol. Besides, the Tm in data set [2] was found to be 69.3 °C.

Turning to GTGAACGAAAGTTAACAC ((((((....)))..))), in data set [1], the folding enthalpy is -19.5 kcal/mol. Further, in data set [2], the Tm came to 35.5 °C.

As to GATCACAATGTGATC ((((((...)))))), the folding enthalpy in data set [1] is -36.8 kcal/mol. Further, the Tm in data set [2] was 55.6 °C.

Take GTTGTCACGAAAGTGAAC (((..(((....)))))): in data set [1], the folding enthalpy was -23.7 kcal/mol. In data set [2], the Tm was determined as 48.1 °C.

With GTATAACGAAAGTTTTAC (((.(((....))).))), in data set [1], the folding enthalpy was -20.8 kcal/mol. Also, the Tm in data set [2] was 34.7 °C.

GTCGACGAAAGTCAGGAC ((((((....)))..))): in data set [1], the folding enthalpy is -17.6 kcal/mol. Besides, the Tm in data set [2] was determined as 41.7 °C.

On to GCCGCGCGAAAGCTAGGC (((..((....))..))), for which, in data set [1], the folding enthalpy was -28.2 kcal/mol. The Tm in data set [2] came out at 62.5 °C.

On to GCGTCATAACGC ((((....)))), for which the folding enthalpy in data set [1] is -23.4 kcal/mol. For the same sequence, the Tm in data set [2] was found to be 53.3 °C.

Regarding GATCTTTAGAAAGATC ((((((....)))))), the folding enthalpy in data set [1] is -31.1 kcal/mol. The Tm in data set [2] turned out to be 40.6 °C.

Take GTGCGCGAAAGCGCCAC ((((((....))).))): in data set [1], the folding enthalpy is -8.65 kcal/mol. The Tm in data set [2] turned out to be 52.2 °C.

Turning to GCGTTCCTACGC ((((....)))), the folding enthalpy in data set [1] was -25.2 kcal/mol. Further, in data set [2], the Tm was determined as 57.9 °C.

For GATCTCGTCTGAGATC ((((((....)))))), in data set [1], the folding enthalpy was -41.8 kcal/mol. The Tm in data set [2] is 55.3 °C.

As to GTCCCAGAAATGGGAC ((((((....)))))), the folding enthalpy in data set [1] is -33.7 kcal/mol. Besides, in data set [2], the Tm was 64.3 °C.

GAGGATGGAAACGTCTTC ((.((.(....).)).)): the folding enthalpy in data set [1] was -13.1 kcal/mol. Further, in data set [2], the Tm was determined as 32.9 °C.

Turning to GACTGCGAAAGCAGCGTC ((((((....)))..))), the folding enthalpy in data set [1] is -10.3 kcal/mol. Moreover, in data set [2], the Tm stood at 50.7 °C.

Consider GCAATGCGAAAGCACAGC ((..(((....)))..)), for which the folding enthalpy in data set [1] was -14.9 kcal/mol. The Tm in data set [2] is 34.3 °C.

With GGAGTACGAAAGTATCC (((.(((....)))))), the folding enthalpy in data set [1] was -22.7 kcal/mol. Also, in data set [2], the Tm was 38.5 °C.

GCTAAGGAAACTTAGC ((((((....)))))): in data set [1], the folding enthalpy was -24.6 kcal/mol. The Tm in data set [2] worked out at 52 °C.

For the sequence GTCCGCGAAAGCGCGAC ((((((....))).))), the folding enthalpy in data set [1] is -20.7 kcal/mol. Also, in data set [2], the Tm turned out to be 56.9 °C.

With GAGAGTACGAAAGTACTC (((..(((....)))))), the folding enthalpy in data set [1] was -11.7 kcal/mol. The Tm in data set [2] was determined as 55.2 °C.

As for GCTCATGGAAACATAAGC (((.(((....))).))), the folding enthalpy in data set [1] was -18.2 kcal/mol. In data set [2], the Tm was found to be 32 °C.

Consider GAGGTAGAAATACCTC ((((((....)))))), for which the folding enthalpy in data set [1] is -33.5 kcal/mol. Besides, in data set [2], the Tm worked out at 50.2 °C.

With GGCGCTCGAAAGAGAGCC (((.(((....))).))), the folding enthalpy in data set [1] was -36.8 kcal/mol. In data set [2], the Tm was 67.2 °C.

Take GATAACGGAAACGTTACC (.(((((....))))).): the folding enthalpy in data set [1] is -16.5 kcal/mol. Further, in data set [2], the Tm turned out to be 34 °C.

For the sequence GATCAGGCCCCTGATC ((((((....)))))), in data set [1], the folding enthalpy is -46.1 kcal/mol. Also, the Tm in data set [2] worked out at 53.1 °C.

Turning to GATCGTTCCAACGATC ((((((....)))))), the folding enthalpy in data set [1] is -39.5 kcal/mol. In addition, the Tm in data set [2] was 58.6 °C.

As to GTGACCGGAAACAGTCAC (((((.(....).))))), the folding enthalpy in data set [1] is -32.1 kcal/mol. In addition, the Tm in data set [2] stood at 45.2 °C.

For the sequence GATCGGAAGACCGATC ((((((....)))))), the folding enthalpy in data set [1] is -29 kcal/mol. Also, the Tm in data set [2] turned out to be 52.8 °C.

On to GGCCCCCGAAAGGGTGCC (((.(((....))).))), for which the folding enthalpy in data set [1] is -27.9 kcal/mol. For the same sequence, the Tm in data set [2] came out at 64.5 °C.

As to GGTGGACCGAAAGGTACC (((..(((....)))))), the folding enthalpy in data set [1] was -13.4 kcal/mol. The Tm in data set [2] was determined as 45 °C.

Source of the values: the array DNA melting data of Ke et al. (doi:10.1101/2024.01.08.574731).
